# High-throughput results from PubChem BioAssay.
# Most compounds without a hit are left out; they make up all but 1.8% or so of the library.
# zVAD death inh = blocks zVAD induced death of L929 cells. L929 zVAD necroptosis rescue, ATP luminescence, 24 h; with zVAD 60 µM. viability rescue, % at 10 µM. 220,000 compounds, 0.38% hits;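 active = activation, scaled between plate controls, above about 75%, limit read from the data; inactive = activation under that limit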;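 also: 0% = zVAD with DMSO and 100% = DMSO alone without zVAD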
# MDM2 E3 inh = inhibitors of human Mdm2 E3 ubiquitin ligase. cell-based MDM2 ubiquitination luciferase reporter, 2 h; 0 = plate control, 100 = twice control, blank-subtracted. signal enhancement, % at 5 µM. Q00987. 210,000 compounds, 0.11% hits;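 active = signal enhancement of 30% or more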;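 also: luminescence tracks abundance of the self-degrading MDM2-luciferase fusion protein; higher signal means inhibition of MDM2 E3 ligase activity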
# Target sequence (Q00987 whole entry, looked up, the tested form may be a part): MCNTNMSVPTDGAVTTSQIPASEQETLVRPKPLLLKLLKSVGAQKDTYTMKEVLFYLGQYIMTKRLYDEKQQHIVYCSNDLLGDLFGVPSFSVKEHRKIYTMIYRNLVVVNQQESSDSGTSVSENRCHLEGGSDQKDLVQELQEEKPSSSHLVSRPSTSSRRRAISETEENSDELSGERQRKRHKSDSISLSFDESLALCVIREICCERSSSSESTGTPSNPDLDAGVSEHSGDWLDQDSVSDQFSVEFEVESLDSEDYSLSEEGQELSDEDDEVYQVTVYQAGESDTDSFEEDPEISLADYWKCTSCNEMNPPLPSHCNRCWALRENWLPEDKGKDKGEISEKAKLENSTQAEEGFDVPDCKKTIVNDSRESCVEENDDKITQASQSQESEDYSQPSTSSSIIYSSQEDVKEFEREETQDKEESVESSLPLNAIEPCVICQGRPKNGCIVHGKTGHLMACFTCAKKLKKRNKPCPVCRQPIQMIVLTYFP
#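 Assay system: stable mammalian line carrying autodegrading MDM2–luciferase fusion reporter; Input: 2000 cells in each well; Compound dosing: single-point 5 µM; Schedule: 2 h compound exposure at 37 °C; Signal: SteadyLite luciferase luminescence after 15 min room-temperature reagent incubation; Evaluation: % luminescence enhancement versus blank-corrected plate control mean; Benchmarks: plate controls and plate blanks.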
# TNF death inh = blocks TNF-alpha induced death of Jurkat FADD-/- cells; AID 463075; Jurkat FADD-/- TNF necroptosis rescue, ATP luminescence, 24 h; 0 = TNF only, 100 = no-TNF cells; 220,000 compounds, 0.068% hits; activation (protection from cell death), % at 10 µM;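 active = activation, meaning protection from cell death, of at least 50% relative to plate controls; inactive = activation below 50%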;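 also: necroptosis triggered by 40 ng/mL TNF-alpha added together with compound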
# Dynein transport = dynein cargo transport inhibition; z-score, hits read low; 220,000 compounds, 0.47% hits; 3617.4 mouse cells, GR-EGFP nuclear translocation imaging; test concentration mostly 20 µM; stimulated with dexamethasone, 1 µM; active compounds read low;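 active = plate z-score of nuclear minus cytoplasmic receptor signal below a set negative limit, without overly bright fluorescence or cell loss, cut at about -3.5 in these data, passing the limit was not always enough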;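 also: z-score of nuclear minus cytoplasmic ring GR-EGFP intensity difference per well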
#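 Buffer or medium: tet-free, stripped-serum medium; Also added: dexamethasone, 1.0 µM final; Technique: high-content fluorescence imaging after fixation; Times: 48 h induction, 1 h compound, 30 min dex at 37 °C; Read-out: per-cell GR-EGFP intensity, nucleus versus surrounding cytoplasmic ring, well-averaged.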
# Autophagy HCS = alters autophagy in cells | 190,000 compounds, 0.98% hits | calls only at 10 µM (by protocol) | MEF GFP-LC3 puncta imaging; test concentration mostly 10 µM;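 active = percentage of spot-positive cells more than 3 SD above its plate mean, without a fluorescence outlier flag or 80% toxicity; inconclusive = no clear call, values can overlap the other calls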;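 also: spot-positive cell cutoff set from DMSO-treated cells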
# Dynein confirm = dynein cargo transport inhibition, confirmation | shares compounds with Dynein transport | 3617.4 GR-EGFP nuclear translocation imaging, dexamethasone-induced | calls only at 20 µM | 1,000 compounds, 69% hits | AID 463116;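 active = inhibition of receptor movement into the nucleus at or above a set limit in both runs, with normal cell brightness and cell count; inconclusive = limit reached in only one run, brightness and count normal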;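 also: dexamethasone at 1 µM final in well for 30 min; nuclear minus cytoplasmic GR-EGFP mean intensity difference in channel 2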
# * hit, by the source's call; i = inactive; ? = inconclusive; nt = no result given; + = active, no number.
SMILES,zVAD death inh,MDM2 E3 inh,TNF death inh,Dynein transport,Autophagy HCS,Dynein confirm
Cc1sc(NC(=O)c2sc3nc4c(C)cccc4cc3c2N)c(C#N)c1C,1.2,-25.1,-0.7,-4.92,+,+
N#CCCN(CCC#N)C(=O)COc1ccc(Cl)cc1Cl,-0.3,-15.9,-0.6,1.87,i,nt
CN(C)CCCN(C(=O)CCOc1ccccc1)c1nc2ccc(F)cc2s1,-1.5,6.5,-10.7,-3.51*,i,i
CC(=O)Nc1cccc(C(=O)/C=C/c2ccc(F)cc2)c1,0.7,10.8,-5.0,-3.86*,i,+
C#CC(=O)N(c1ccc(OC)c(OC)c1)C(C(=O)NC1CCCC1)c1cccs1 (stereo unspecified),1.9,-1.0,-27.6,-4.73*,i,+
COc1cccc(C(=O)Nc2ccc(NC(C)=O)cc2)c1,0.0,-3.0,-0.3,0.354,i,nt
O=C1N=C(N2CCCC2)S/C1=C\c1ccccc1,0.0,-14.1,0.0,0.399,i,nt
O=C(c1ccc(Cl)cc1)c1c[nH]c(C(=O)C(Cl)(Cl)Cl)c1,0.5,-4.5,-22.3,-3.69*,i,+
N#Cc1ccc(/C=C/C(=O)c2cccnc2)cc1,-0.7,1.9,-7.5,-5.05*,i,+
Cc1cc(C(=O)CCl)c(C)n1-c1cccc([N+](=O)[O-])c1,-2.5,-28.4,-13.0,-3.01,i,nt
Cc1cc(O)ccc1N/C=C/c1onc(C)c1[N+](=O)[O-],0.4,-22.7,-1.8,0.232,i,nt
O=C(/C=C/c1cccnc1)c1cc(F)ccc1O,-0.3,-3.9,-7.4,-3.43,nt,nt
Nc1cccc2c1C(=O)N(C(=O)/C=C/c1cccc(F)c1)C2=O,2.2,7.5,-4.4,-4.3*,i,+
CCOc1cc(C=C(C(=O)OC)C(=O)OC)ccc1OCc1ccc([N+](=O)[O-])cc1,-0.5,-8.5,-20.9,-5.7*,i,+
O=C(/C=C/c1cccnc1)/C=C/c1cccnc1,42.5,38.7*,5.8,-6.44*,nt,+
COc1ccccc1/C=C1\SC(=S)N(CC(=O)Nc2nnc(C)s2)C1=O,-0.2,8.9,-9.2,1.43,i,nt
Cc1ccccc1CS(=O)(=O)c1nnc([C@H](Cc2ccccc2)NC(=O)OC(C)(C)C)o1,-0.9,-18.2,-13.3,-5.52*,i,+
Cc1cc(OCC(=O)Nc2ccc(S(=O)(=O)NC3=NCCCCC3)cc2)c(C(C)C)cc1Cl,1.5,-7.9,3.1,-0.0218,i,nt
Nc1c(C(=O)NCc2ccc(F)cc2)c2nc3ccccc3nc2n1CCCN1CCOCC1,-0.2,-5.9,-3.9,-0.816,i,nt
O=C(c1ccc2c(Cl)c3c(nc2c1)CCCC3)N1CCN(c2ccc(F)cc2)CC1,nt,nt,-2.5,-0.0483,i,nt
Cc1ccc(S(=O)(=O)NC2OC(=O)C(Cl)=C2Cl)cc1 (stereo unspecified),0.8,-12.6,-5.5,-3.64*,i,i
Cc1cccc(N2CCN(C(=O)Cn3sc4nc(C)cc(C)c4c3=O)CC2C)c1 (stereo unspecified),0.7,-3.3,-5.0,-4.4*,i,?
CC(C)c1ccc(/C=N/Nc2cc(N3CCOCC3)nc(N3CCOCC3)n2)cc1,4.6,-6.0,1.7,-0.0315,i,nt
CCN(CC)C(=O)Cn1cc(C(=O)C(=O)NCc2ccco2)c2ccccc21,-0.7,-3.5,-0.9,0.603,i,nt
CC(C)CCSc1cc(NCCO)c([N+](=O)[O-])c2nonc12,0.0,-5.9,0.5,-3.06,i,nt
SMILES,zVAD death inh,MDM2 E3 inh,TNF death inh,Dynein transport,Autophagy HCS,Dynein confirm
Cc1c(C#N)c(NC(=O)CCl)n(Cc2cccs2)c1C,4.9,-18.6,-10.8,-5.25*,i,+
CC(C)(C)NC(=S)N/N=C\c1ccc(-c2ccc([N+](=O)[O-])cc2)o1,1.1,-1.0,-0.2,-5.97,nt,i
O=C1C=CC(=O)N1c1cccc(-c2ccccc2)c1,9.0,-11.7,-23.7,-3.84*,nt,i
O=C1/C(=C/c2ccccc2[N+](=O)[O-])COc2ccccc21,-2.2,nt,11.8,-5.72*,i,+
COc1ccc(CNC(=O)c2noc3c2CCCCC3)cc1,0.2,17.6,2.1,2.06,i,nt
O=C(/C=C/c1ccc(O)cc1)c1ccc(O)cc1O,24.7,nt,-1.7,-1.78,i,nt
CCCCCCCCNC1=CC(=O)CC(C)(C)C1,0.4,-15.2,0.4,-0.32,nt,nt
CC1(C)CC(=O)C(CC2=C(O)CC(C)(C)CC2=O)C(=O)C1,4.5,1.6,0.5,-0.0636,i,nt
Cc1ccc(C(=O)O)cc1NC(=S)NC(=O)Cc1ccccc1,-0.1,6.4,-0.6,2.5,i,nt
O=C(CCNC(=O)c1ccccc1Cl)Nc1nccs1,2.6,-2.1,2.4,0.202,i,nt
COCCNC(=O)/C(C#N)=C/c1ccc(O)c([N+](=O)[O-])c1,10.5,-5.3,-0.7,1.74,i,nt
C=CCN1C(=O)C2C3CC(=O)C(c4ccccc43)C2C1=O (stereo unspecified),0.8,2.7,-0.2,2.04,i,nt
CCC(C)(C)c1ccc(OCCCC[n+]2cccc(C)c2)c(C(C)(C)CC)c1,0.9,-59.0,-15.2,-4.79*,i,i
COC/C=C/C1=CC2=CC(=O)C(C)(OC(=O)c3cnc4ccccc4n3)C(=O)C2=CN1Cc1ccc(OC)cc1 (stereo unspecified),70.2,8.0,-8.6,-5.17*,nt,+
CCCCc1c(C)c(C#N)c2nc3ccccc3n2c1Cl,2.4,-2.4,-14.4,-5.24*,i,+
COc1cc(NS(=O)(=O)c2ccc(C)cc2)c2ncccc2c1,51.4,-15.4,-9.8,-0.472,i,nt
CCN(CC)c1ccc(/C=C/C(=O)c2ccc(Br)cc2)cc1,0.6,-9.8,1.3,-6.94,+,+
O=C(CCNc1ccc(Cc2ccncc2)cc1)c1ccc([N+](=O)[O-])cc1,0.7,-12.1,0.2,0.0849,i,nt
Cc1c(Cl)cccc1NC(=S)N1CCc2ccccc2C1,0.2,-7.3,1.2,0.984,i,nt
COc1ccc(-c2cc(C(F)(F)F)nc(S(=O)(=O)CCCC(=O)Nc3cccc(O)c3)n2)cc1OC,23.3,-1.5,-14.1,-5.65*,i,+
CS(=O)(=O)c1ccc(C(=O)OCc2nnc(-c3ccccc3)o2)cc1[N+](=O)[O-],-1.8,15.1,0.2,-6.56*,i,+
Cc1cc([N+](=O)[O-])nn1Cn1nc([N+](=O)[O-])cc1C,1.3,-5.3,0.9,-0.677,i,nt
O=C(/C=C/c1ccco1)Nc1ccccc1N1CCCC1,1.8,-1.5,1.0,-3.62*,i,i
COc1cc(/C=C2\SC(=O)NC2=O)ccc1Oc1ccc([N+](=O)[O-])cc1[N+](=O)[O-],0.4,-6.8,2.0,-3.79*,i,?
